Results published in ChEMBL document CHEMBL3045225, “Vapor-phase toxicity of Derris scandens Benth.-derived constituents against four stored-product pests” (2011).
In brackets after ≈: the same amount, converted by molar mass. Activity calls are given as the source filed them. The calls are words filed in the database; no cut-off is given here.

Columns and labels:
Callosobruchus chinensis [1] = test: Insecticidal activity against 3 to 8 days old Callosobruchus chinensis assessed as mortality at 1 ug/mL measured after 24 hr by fumigation assay; format: functional
How it was run: (§1)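 Adults from Directorate of Maize Research lab cultures, 20 per sealed 100 mL PVC container. Acetone solutions (0.1-1.0 μg/mL) applied to filter paper, air-dried 5 min, fixed inside lid; acetone-only controls. Held at 28 ± 2 °C, 65 ± 5% RH. Death confirmed by paintbrush probing; counted every 24 h to 72 h. Five replicates per treatment; three runs on different dates.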

Tribolium castaneum [2] = test: Insecticidal activity against 3 to 8 days old Tribolium castaneum (red flour beetle) assessed as mortality at 0.2 ug/mL measured within 24 hr by fumigation assay; format: functional, organism-based; how it was run: as §1
Tribolium castaneum [3] = test: Insecticidal activity against 3 to 8 days old Tribolium castaneum (red flour beetle) assessed as mortality measured after 24 hr by fumigation assay; format: functional; how it was run: as §1
Tribolium castaneum [4] = test: Insecticidal activity against 3 to 8 days old Tribolium castaneum (red flour beetle) assessed as mortality at 1 ug/mL measured after 72 hr by fumigation assay; format: functional; how it was run: as §1
Tribolium castaneum [5] = test: Insecticidal activity against 3 to 8 days old Tribolium castaneum (red flour beetle) assessed as mortality at 1 ug/mL measured after 24 hr by fumigation assay; format: functional; how it was run: as §1
Rhyzopertha dominica [6] = test: Insecticidal activity against 3 to 8 days old Rhyzopertha dominica assessed as mortality measured after 24 hr by fumigation assay; format: functional; how it was run: as §1
Rhyzopertha dominica [7] = test: Insecticidal activity against 3 to 8 days old Rhyzopertha dominica assessed as mortality at 1 ug/mL measured after 72 hr by fumigation assay; format: functional; how it was run: as §1
Rhyzopertha dominica [8] = test: Insecticidal activity against 3 to 8 days old Rhyzopertha dominica assessed as mortality at 1 ug/mL measured after 24 hr by fumigation assay; format: functional; how it was run: as §1
Sitophilus oryzae [9] = test: Insecticidal activity against 3 to 8 days old Sitophilus oryzae (rice weevil) assessed as mortality measured after 72 hr by fumigation assay; format: functional; how it was run: as §1
Sitophilus oryzae [10] = test: Insecticidal activity against 3 to 8 days old Sitophilus oryzae (rice weevil) assessed as mortality at 1 ug/mL measured after 72 hr by fumigation assay; format: functional; how it was run: as §1
Sitophilus oryzae [11] = test: Insecticidal activity against 3 to 8 days old Sitophilus oryzae (rice weevil) assessed as mortality at 1 ug/mL measured after 24 hr by fumigation assay; format: functional; how it was run: as §1
Callosobruchus chinensis [12] = test: Insecticidal activity against 3 to 8 days old Callosobruchus chinensis assessed as mortality measured after 72 hr by fumigation assay; format: functional; how it was run: as §1
Callosobruchus chinensis [13] = test: Insecticidal activity against 3 to 8 days old Callosobruchus chinensis assessed as mortality at 1 ug/mL measured after 72 hr by fumigation assay; format: functional; how it was run: as §1
Callosobruchus chinensis [14] = test: Insecticidal activity against 3 to 8 days old Callosobruchus chinensis assessed as mortality at 1 ug/mL measured after 48 hr by fumigation assay; format: functional; how it was run: as §1
Tribolium castaneum [15] = test: Insecticidal activity against 3 to 8 days old Tribolium castaneum (red flour beetle) assessed as mortality at 1 ug/mL measured after 48/ hr by fumigation assay; format: functional; how it was run: as §1
Rhyzopertha dominica [16] = test: Insecticidal activity against 3 to 8 days old Rhyzopertha dominica assessed as mortality at 1 ug/mL measured after 48 hr by fumigation assay; format: functional; how it was run: as §1
Sitophilus oryzae [17] = test: Insecticidal activity against 3 to 8 days old Sitophilus oryzae (rice weevil) assessed as mortality at 1 ug/mL measured after 48 hr by fumigation assay; format: functional; how it was run: as §1

SMILES | mortality at 1 µg/mL (Callosobruchus chinensis [1]) | Activity (Tribolium castaneum [2]) | LC50 (Tribolium castaneum [3]) | mortality at 1 µg/mL (Tribolium castaneum [4]) | mortality at 1 µg/mL (Tribolium castaneum [5]) | LC50 (Rhyzopertha dominica [6]) | mortality at 1 µg/mL (Rhyzopertha dominica [7]) | mortality at 1 µg/mL (Rhyzopertha dominica [8]) | LC50 (Sitophilus oryzae [9]) | mortality at 1 µg/mL (Sitophilus oryzae [10]) | mortality at 1 µg/mL (Sitophilus oryzae [11]) | LC50 (Callosobruchus chinensis [12]) | mortality at 1 µg/mL (Callosobruchus chinensis [13]) | mortality at 1 µg/mL (Callosobruchus chinensis [14]) | mortality at 1 µg/mL (Tribolium castaneum [15]) | mortality at 1 µg/mL (Rhyzopertha dominica [16]) | mortality at 1 µg/mL (Sitophilus oryzae [17])
O=c1c(-c2ccc(O)cc2)coc2cc(O)cc(O)c12 [GENISTEIN] | 100% | Active | 0.18 µg/mL (≈ 0.666 µM) | 100% | 100% | 0.28 µg/mL (≈ 1.04 µM) | 100% | 100% | 0.31 µg/mL (≈ 1.15 µM) | 100% | 100% | 0.17 µg/mL (≈ 0.629 µM) | 100% |  |  |  | 
C[C@@H]1O[C@@H](OC[C@H]2O[C@@H](Oc3cc(O)c4c(=O)c(-c5ccc(O)cc5)coc4c3)[C@H](O)[C@@H](O)[C@@H]2O)[C@H](O)[C@H](O)[C@H]1O [SPHAEROBIOSIDE] | 100% | Active | 0.2 µg/mL (≈ 0.346 µM) | 100% | 100% | 0.27 µg/mL (≈ 0.467 µM) | 100% | 100% | 0.18 µg/mL (≈ 0.311 µM) | 100% | 100% | 0.21 µg/mL (≈ 0.363 µM) | 100% |  |  |  | 
COc1ccc(-c2c(O)c3c(OC)c(CC=C(C)C)c4c(c3oc2=O)C=CC(C)(C)O4)cc1 [SCANDENIN A] | 79% |  | 0.82 µg/mL (≈ 1.83 µM) | 63.8% | 58.2% | 0.82 µg/mL (≈ 1.83 µM) | 67.8% | 60.6% | 0.76 µg/mL (≈ 1.69 µM) | 75.6% | 69.4% | 0.43 µg/mL (≈ 0.959 µM) | 83% | 81.4% | 60.8% | 64.2% | 72%
COc1c(CC=C(C)C)c2c(c3oc(=O)c(-c4ccc(O)cc4)c(O)c13)C=CC(C)(C)O2 [SCANDENIN] | 49.5% |  | > 1 µg/mL | 32.2% | 24.7% | 0.74 µg/mL (≈ 1.7 µM) | 78.2% | 72.3% | 0.45 µg/mL (≈ 1.04 µM) | 85.4% | 82% | 0.9 µg/mL (≈ 2.07 µM) | 58.2% | 56% | 29.6% | 75.8% | 83.6%
COc1c(CC=C(C)C)c2c(c3occ(-c4ccc(O)cc4)c(=O)c13)C=CC(C)(C)O2 [SCANDINONE] | 100% | Active | 0.2 µg/mL (≈ 0.478 µM) | 100% | 100% | 0.33 µg/mL (≈ 0.789 µM) | 100% | 100% | 0.24 µg/mL (≈ 0.573 µM) | 100% | 100% | 0.31 µg/mL (≈ 0.741 µM) | 100% |  |  |  | 
CC(C)=CCc1c2c(c(O)c3c(=O)c(-c4ccc(O)cc4)coc13)C=CC(C)(C)O2 [WARANGALONE] | 27.9% |  | > 1 µg/mL | 37.2% | 30.7% | > 1 µg/mL | 21.8% | 15.8% | 0.84 µg/mL (≈ 2.08 µM) | 63.4% | 50.1% | > 1 µg/mL | 31.4% | 29.1% | 32.8% | 18.6% | 60%
CC(C)=CCc1c2c(c(O)c3c(=O)cc(-c4ccc(O)cc4)oc13)C=CC(C)(C)O2 [LAXIFOLIN] | 88.8% |  | 0.34 µg/mL (≈ 0.841 µM) | 100% | 92.3% | 0.34 µg/mL (≈ 0.841 µM) | 92% | 89.3% | 0.2 µg/mL (≈ 0.494 µM) | 100% | 100% | 0.39 µg/mL (≈ 0.964 µM) | 96.4% | 93.2% | 94.6% | 90.8% | 
CC(C)=CCc1cc(-c2coc3cc(O)c(CC=C(C)C)c(O)c3c2=O)ccc1O [LUPALBIGENIN] | 100% |  | 0.38 µg/mL (≈ 0.935 µM) | 91% | 85.4% | 0.29 µg/mL (≈ 0.713 µM) | 100% | 93.4% | 0.26 µg/mL (≈ 0.64 µM) | 100% | 100% | 0.23 µg/mL (≈ 0.566 µM) | 100% |  | 88.4% | 94.6% | 
CC(C)=CCc1c2c(c3occ(-c4ccc(O)cc4)c(=O)c3c1O)C=CC(C)(C)O2 [OSAJIN] | 100% | Active | 0.26 µg/mL (≈ 0.643 µM) | 100% | 100% | 0.32 µg/mL (≈ 0.791 µM) | 100% | 100% | 0.28 µg/mL (≈ 0.692 µM) | 100% | 100% | 0.29 µg/mL (≈ 0.717 µM) | 100% |  |  |  | 
